Reference: ChEMBL document CHEMBL1141909, “3-Arylidene-1-(4-nitrophenylmethylene)-3,4-dihydro-1H-naphthalen-2-ones and related compounds displaying selective toxicity and reversal of multidrug resistance in neoplastic cells” (2005)

Key:
[1] = Effect of compound on multidrug resistance in colon320 neoplasm cells at 40 ug/ml concentration; expressed as fluorescence activity ratio (treated/untreated cells); assay type: functional, Homo sapiens
[2] = Effect of compound on multidrug resistance in murine L-5178 cells at 40 ug/ml concentration; expressed as fluorescence activity ratio (treated/untreated cells); assay type: functional, Mus musculus
HL-60 = test: Concentration for 50% cytotoxicity towards malignant cells expressed in HL-60 neoplastic cell line; assay type: functional; details: Homo sapiens
Procedure, shortened: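 Human promyelocytic leukaemia HL-60 cells were grown in RPMI1640 with 10% FBS and exposed to various compound concentrations for 24 h. Viable cell number was counted by trypan blue exclusion. CC50 was taken from dose-response curves, mean of duplicate determinations.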

[3] = Effect of compound on multidrug resistance in murine L-5178 cells at 4 ug/ml concentration; expressed as fluorescence activity ratio (treated/untreated cells); assay type: functional, Mus musculus
[4] = Concentration for 50% cytotoxicity towards nonmalignant cells expressed in HPC normal pulp cells; details: Homo sapiens
HSC-3 = test: Concentration for 50% cytotoxicity towards malignant cells expressed in HSC-3 neoplastic cell line; assay type: functional; details: Homo sapiens
Procedure, shortened: (§1)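 Human oral squamous carcinoma HSC-2 and HSC-3 and submandibular gland carcinoma HSG cells were grown in DMEM with 10% heat-inactivated FBS. Near-confluent cells were exposed to various compound concentrations for 24 h. Viable cells were read by MTT (absorbance of stained lysate at 540). CC50 came from dose-response curves as the mean of duplicates.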

[5] = Effect of compound on multidrug resistance in colon320 neoplasm cells at 4 ug/ml concentration; expressed as fluorescence activity ratio (treated/untreated cells); assay type: functional, Homo sapiens
[6] = Concentration for 50% cytotoxicity towards malignant cells expressed in HSC-2 neoplastic cell line; assay type: functional; details: Homo sapiens; procedure, shortened: as §1
[7] = Concentration for 50% cytotoxicity towards nonmalignant cells expressed in HGF normal gingival fibroblasts; details: Homo sapiens
[8] = Selectivity index of compound towards human malignant cell lines; assay type: functional
[9] = Concentration for 50% cytotoxicity towards malignant cells expressed in HSG neoplastic cell line; assay type: functional; details: Homo sapiens; procedure, shortened: as §1
[10] = Concentration for 50% cytotoxicity towards nonmalignant cells expressed in HPLF normal periodontal ligament fibroblasts; details: Homo sapiens
[11] = Effect of compound on multidrug resistance in murine L-5178 cells at 10 ug/ml concentration; expressed as fluorescence activity ratio (treated/untreated cells); assay type: functional, Mus musculus

Compound | Effect [1] | Effect [2] | CC50 (HL-60) | Effect [3] | CC50 [4] | CC50 (HSC-3) | Effect [5] | CC50 [6] | CC50 [7] | SI [8] | CC50 [9] | CC50 [10] | Effect [11]
COc1cc(/C=C2\CC/C(=C\c3ccc([N+](=O)[O-])cc3)C2=O)cc(OC)c1OC | 1.28 | 6.62 | > 400 µM | 3.06 | > 400 µM | > 400 µM | 1.96 | > 400 µM | > 400 µM | ~1 | > 400 µM | > 400 µM | 
COc1ccc(/C=C2\CCC/C(=C\c3ccc([N+](=O)[O-])cc3)C2=O)cc1OC | 4.62 | 47.3 | 4.3 µM | 20.4 | 82 µM | 4.4 µM | 6.12 | 2.3 µM | 53 µM | 13 | 13 µM | 95 µM | 
O=C1/C(=C/c2ccc(O)cc2)CCC/C1=C\c1ccc([N+](=O)[O-])cc1 | 0.6 | 0.97 | 4.4 µM | 0.94 | > 400 µM | 13 µM | 1.15 | 8.1 µM | > 400 µM | ~3.8 | > 400 µM | > 400 µM | 
COc1cc(/C=C2\Cc3ccccc3/C(=C\c3ccc([N+](=O)[O-])cc3)C2=O)cc(OC)c1OC | 13 | 120 | 0.55 µM | 134 | > 400 µM | 2.9 µM | 10.9 | 0.55 µM | > 400 µM | > 229 | 3 µM | > 400 µM | 
COc1cc(/C=C2/C(=O)/C(=C/c3ccc([N+](=O)[O-])cc3)c3ccccc32)cc(OC)c1OC |  |  | 318 µM |  | 153 µM | > 400 µM |  | 221 µM | 89 µM | ~0.6 | > 400 µM | > 400 µM | 
O=C1/C(=C/c2ccc(Cl)cc2)CCC/C1=C\c1ccc([N+](=O)[O-])cc1 | 0.53 | 0.94 | 4.1 µM | 1.16 | 345 µM | 4.6 µM | 0.6 | 1.5 µM | 191 µM | 46 | 15 µM | 332 µM | 
COc1cc(/C=C2\CCC/C(=C\c3ccc([N+](=O)[O-])cc3)C2=O)ccc1O | 1.13 | 0.83 | 3.4 µM | 1.5 | > 400 µM | 5.2 µM | 1.98 | 2.8 µM | 165 µM | > 44 | 11 µM | 171 µM | 
COc1ccc(/C=C2\Cc3ccccc3/C(=C\c3ccc([N+](=O)[O-])cc3)C2=O)cc1OC | 11.4 | 55.9 | 0.56 µM | 44.1 | > 400 µM | 4.2 µM | 7.19 | 0.92 µM | > 400 µM | > 159 | 4.4 µM | > 400 µM | 
O=C1/C(=C/c2ccc(O)cc2)Cc2ccccc2/C1=C\c1ccc([N+](=O)[O-])cc1 | 11.7 | 39.3 | 2.5 µM | 135 | 113 µM | 14 µM | 1.99 | 5.2 µM | 85 µM | 12 | 11 µM | 75 µM | 
COc1cc(/C=C2\Cc3ccccc3/C(=C\c3ccc([N+](=O)[O-])cc3)C2=O)ccc1O | 6.2 | 123 | 0.95 µM | 51.8 | 83 µM | 3.8 µM | 3.38 | 1.45 µM | 33 µM | 15 | 5.8 µM | 21 µM | 
O=C1/C(=C/c2ccc([N+](=O)[O-])cc2)CCC/C1=C\c1ccc2c(c1)OCO2 | 0.59 | 1.23 | > 400 µM | 0.91 | 391 µM | 189 µM | 0.67 | 308 µM | > 400 µM | ~1.2 | > 400 µM | 330 µM | 
COc1ccc(/C=C2\CCC/C(=C\c3ccc([N+](=O)[O-])cc3)C2=O)cc1 | 0.58 | 0.82 | > 400 µM | 0.76 | > 400 µM | > 400 µM | 0.5 | > 400 µM | > 400 µM | ~1 | > 400 µM | > 400 µM | 
COc1cc(/C=C2\CCC/C(=C\c3ccc([N+](=O)[O-])cc3)C2=O)cc(OC)c1OC | 4.38 | 75.1 | 1.1 µM | 15.6 | 347 µM | 4.7 µM | 7.43 | 0.76 µM | 336 µM | 95 | 8.3 µM | 378 µM | 
COc1ccc(/C=C2\Cc3ccccc3/C(=C\c3ccc([N+](=O)[O-])cc3)C2=O)cc1 | 4.3 | 7.68 | 4.4 µM | 4.36 | > 400 µM | 32 µM | 2.22 | 11 µM | > 400 µM | > 17 | 47 µM | > 400 µM | 
O=C1/C(=C/c2ccc3c(c2)OCO3)Cc2ccccc2/C1=C\c1ccc([N+](=O)[O-])cc1 | 2.27 | 3.87 | 2.2 µM | 3.27 | > 400 µM | 7.6 µM | 1.95 | 2.6 µM | > 400 µM | > 92 | 5 µM | > 400 µM | 
COc1ccc(/C=C2\CC/C(=C\c3ccc([N+](=O)[O-])cc3)C2=O)cc1 | 0.37 | 0.69 | > 400 µM | 0.59 | > 400 µM | > 400 µM | 0.63 | 63 µM | > 400 µM | ~1.3 | > 400 µM | > 400 µM | 
COc1cccc2c1C(=O)c1c(O)c3c(c(O)c1C2=O)C[C@@](O)(C(=O)CO)C[C@@H]3O[C@H]1C[C@H](N)[C@H](O)[C@H](C)O1 [DOXORUBICIN] |  |  | 0.47 µM |  | 414 µM | 2.9 µM |  | 0.68 µM | 233 µM | > 235 | 1.9 µM | > 400 µM | 
COc1ccc(CCN(C)CCCC(C#N)(c2ccc(OC)c(OC)c2)C(C)C)cc1OC (configuration not stated) [VERAPAMIL] |  |  |  |  |  |  |  |  |  |  |  |  | 38.2
